Compound activity from PubChem.
A selection: hits, their analogues and other compounds. The true share with any hit is near 2.3%.
Myeloid diff MLP = promotes myeloid progenitor differentiation | ER-HoxA9 myeloid progenitors, lysozyme-GFP differentiation, flow cytometry | calls only at 10 µM | 360,000 compounds, 1% hits | AID 624256;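 active means normalized GFP-positive differentiation at or above the plate's own cutoff, the solvent-only control mean plus 3 SD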;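 further: cells exposed to compound for four days before flow analysis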
CSN inh = CSN deneddylation inhibition. Q92905. 360,000 compounds, 0.38% hits. inhibition, % at 12.5 µM. Purified CSN, SCF-Nedd8-OG deneddylation, fluorescence polarization;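 active means pattern-corrected inhibition above about 35%, with an unprinted fluorescence ratio check between 0.5 and 1.5, limit read from the data, passing the limit was not always enough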;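 further: 0% = enzyme with substrate and 100% = substrate without enzyme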
Target sequence (Q92905 whole entry, looked up, one chain of several): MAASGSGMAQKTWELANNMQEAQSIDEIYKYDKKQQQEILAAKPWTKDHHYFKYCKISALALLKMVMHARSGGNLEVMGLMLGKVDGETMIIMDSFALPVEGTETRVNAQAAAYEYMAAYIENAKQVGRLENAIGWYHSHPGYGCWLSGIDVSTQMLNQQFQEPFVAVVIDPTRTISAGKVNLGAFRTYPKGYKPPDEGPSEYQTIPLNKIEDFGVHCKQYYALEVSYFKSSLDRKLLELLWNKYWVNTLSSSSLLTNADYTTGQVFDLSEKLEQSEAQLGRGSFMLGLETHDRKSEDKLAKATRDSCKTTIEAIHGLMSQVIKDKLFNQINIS
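Detection – fluorescence polarization · System – HEK293T-derived human Csn5 enzyme · Controls – substrate-only high control, full reaction low control · Timing – 90 min, room temperature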
HNF4A DNA FP = change in binding of human HNF4 alpha to DNA. activity change, % at 10 µM. 360,000 compounds, 0.3% hits. AID 1224865. P41235. HNF4a-FITC DNA binding, fluorescence polarization, 1 h; in the data active means activity change above about 30%, passing the limit was not always enough
TPT1 inhibitor = C. albicans TPT1 enzyme inhibition; recombinant caTPT1, FP RNA substrate dephosphorylation; inhibition, % at 5 µM; 300,000 compounds, 0.81% hits;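 active means inhibition above the mean of all tested compounds plus 3 SD, set per screening campaign, cut at about 24% in these data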;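 further: plate controls were DMSO alone for no effect and ferristatin control at 100 nM for full effect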
Rpn11 block = Rpn11 (human) deubiquitinase inhibition. O00487. human 26S proteasome, Ub4-pepOG fluorescence polarization; 20S core pre-blocked with epoxomicin. inhibition, % at 20 µM. 360,000 compounds, 0.59% hits. AID 588493;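 active means inhibition at 20 µM, scaled to each plate's controls, above about 33%, limit read from the data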
Target sequence (O00487 whole entry, looked up): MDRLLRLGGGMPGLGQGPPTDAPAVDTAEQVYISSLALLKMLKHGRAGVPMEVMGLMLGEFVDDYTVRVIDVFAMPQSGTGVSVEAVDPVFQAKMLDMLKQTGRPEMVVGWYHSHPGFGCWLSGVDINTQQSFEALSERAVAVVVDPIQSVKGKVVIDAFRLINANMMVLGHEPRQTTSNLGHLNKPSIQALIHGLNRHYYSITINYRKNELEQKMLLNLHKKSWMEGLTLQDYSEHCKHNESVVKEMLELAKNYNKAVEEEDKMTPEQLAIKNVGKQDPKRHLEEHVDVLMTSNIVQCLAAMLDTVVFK
* marks the source's active call; other numbers are inactive results; i = inactive; ? = inconclusive; / = not tested or not shown; + = active, no number; ! = not active in a repeat.

SMILES	Myeloid diff MLP	CSN inh	HNF4A DNA FP	TPT1 inhibitor	Rpn11 block
COc1cc(Cn2nnc3ccccc32)cc(Br)c1O	i	-0.9	-1.8	1.8	-5.5
O=C1C2CCCN2C(c2ccc(Cl)cc2)N1c1nccs1 (stereo unspecified)	i	4.3	4.3	-1.5	-0.1
CC(C)(C)OC(=O)COc1ccc(/C=N/NC(=O)CN2CCCCC2)cc1	i	5.9	0.5	/	1.8
O=C(O)C1=CCC(c2ccc(Cl)c(Cl)c2)N(S(=O)(=O)c2ccc(F)cc2)C1c1cccc(F)c1 (stereo unspecified)	i	0.7	-3.1	/	/
CCOC(=O)C1=C(Cc2ccc(F)cc2)C(=O)c2ccccc2C1=O	+	4.4	-2.3	-6.7	9.2
O=C(CCC(=O)c1cccs1)c1cccs1	+	0.7	3.7	-7.5	3.5
Cc1cc(=O)oc2cc(OCC(=O)NCc3ccccn3)ccc12	i	1.0	1.7	-2.3	2.5
CCOC(=O)c1ccc(NC(=O)c2ncn3c2C(=O)N[C@H](C)C3)cc1	+	-2.2	0.7	/	-3.8
CCOC(=O)N1CCN(C(=O)COc2ccc(S(=O)(=O)NCc3ccccc3)cc2)CC1	+	-2.8	-3.3	0.1	-5.8
CC1(c2ccc([N+](=O)[O-])cc2)NC(=O)N(CC(=O)Nc2ccc(N3CCCCC3)cc2)C1=O (stereo unspecified)	+	4.3	0.4	0.2	1.0
C#CCOCCOCCOCCNc1nc(N2CCN(C(=O)CCCCCCCCCCNC(=O)[C@H](CCCCN)n3cc(CCCC(=O)O)nn3)CC2)nc(N2CCN(C(=O)CCCCCCCCCCNC(=O)[C@H](CCCCN)n3cc(CCCC(=O)O)nn3)CC2)n1	i	2.1	-0.2	0.6	-4.7
CC(=O)Nc1ccccc1OCC(=O)N(Cc1ccccc1)C(C)C	+	-14.3	-1.9	-5.7	0.8
Nc1ccccc1Nc1cc(-c2ccccc2)nn1-c1ccccc1	+	2.8	4.9	-0.9	0.2
CCn1c(SCC(=O)c2ccccc2)nnc1-c1cccnc1	i	2.6	35.8*	1.7	3.0
O=C(Nc1cccc(NC(=O)c2cccc([N+](=O)[O-])c2)n1)c1cccc([N+](=O)[O-])c1	i	3.2	-1.0	-3.2	0.0
Cc1oc(-c2ccc(Cl)cc2)nc1CN1CCCC(C(=O)NCc2ccco2)C1 (stereo unspecified)	+	-1.3	-1.1	-1.5	2.8
O=C(O)c1cc(-c2ccc3ccccc3c2)nc2ccc(F)cc12	+	5.7	-3.8	-0.4	9.7
CCc1nc2c(OCc3ccc(Cl)cc3Cl)cccn2c1N(C)C(=O)CC(C)C	i	-2.2	2.8	/	10.9
NC(=O)c1ccc(NC(=O)COC(=O)/C=C/c2ccc(Br)o2)cc1	i	48.2*	-22.1	/	6.2
Cn1ccc(C(=O)Oc2ccc(C(=O)Nc3ccc(F)cc3F)cc2)n1	i	-1.6	-3.3	2.8	6.9
NS(=O)(=O)c1ccc(NC(=O)C2(c3ccccc3)CCCC2)cc1	i	-5.2	-2.2	-2.2	0.1
O=C(N/N=C/c1cccc2ccccc12)c1cc2ccccc2o1	i	-3.4	1.9	/	4.4
NC(=O)CC(NC(=O)Cc1ccc(Br)cc1)c1ccc(NCCc2ccc(F)cc2)c([N+](=O)[O-])c1 (stereo unspecified)	i	5.5	21.6	11.4	38.4
COc1ccc(-n2c(O)c(/C=N/Nc3nc(C)cc(C)n3)c3ccccc3c2=O)cc1OC	i	-3.4	-2.3	1.5	27.5
COc1ccc2c(C=Nc3c(C)n(C)n(-c4ccccc4)c3=O)c(O)n(Cc3ccco3)c(=O)c2c1	+!	7.7	2.4	16.1	/
SMILES	Myeloid diff MLP	CSN inh	HNF4A DNA FP	TPT1 inhibitor	Rpn11 block
Cc1ccc(C(=O)NCc2ccco2)o1	+	6.7	-7.2	-0.2	1.8
CC(=NNC(N)=S)c1ccc2cc3c(cc2c1)OCO3	/	4.6	5.0	/	-1.9
CCCCC(CC)CN=C(N)NC(N)=NCCCCCCN=C(N)NC(N)=NCC(CC)CCCC (stereo unspecified)	?	126.9*	97.6*	-0.7	101.6*
O=[N+]([O-])c1ccc(N/N=C/c2ccc(OCc3cccc4ccccc34)cc2)nc1	i	70.5*	35.3*	13.6	/
O=C(NCc1ccccc1)c1n[nH]nc1-c1ccccc1O	+	-7.4	0.0	-1.0	-2.4
Cc1cc(Oc2ccc(N)cn2)cc(C)c1Cl	i	8.5	2.9	9.5	3.0
COc1ccc2oc3cc(NCCN(C)C)ccc3c(=O)c2c1	i	-3.8	-0.2	/	1.8
Cc1cc(N2CCOCC2)ccc1/C=C1/SC(=O)NC1=O	i	-4.6	1.4	6.7	4.2
COc1ccc(NC(=O)CCc2nnc3ccc(NCc4ccc5c(c4)OCO5)nn23)cc1	i	35.8*	3.4	-6.1	20.2
COc1ccc(F)cc1C1=CC(=O)C[C@H](c2ccc3c(c2)OCO3)C1	+	-5.4	3.1	/	-6.0
Cc1ccc(Cn2ccc(NC(=O)c3cc(-c4ccco4)on3)n2)cc1	i	51.6*	16.1	7.2	31.6
CCCOc1ccc(N)cc1N	+	8.1	5.9	16.7	-44.0
Cc1ccc(N=Cc2cc(Br)cc(Cl)c2O)cc1	i	-14.2	0.8	-8.9	5.5
Cc1cc(C(=O)C(C)OC(=O)c2ccc(NC(=O)CC#N)cc2)c(C)n1-c1ccccc1 (stereo unspecified)	+	-3.3	4.8	4.9	16.3
Cc1nc2c(ccc3nc(NC(=O)c4ccc5c(c4)OCCO5)sc32)s1	i	44.8*	20.5	-2.9	15.0
C#CCOCCOCCOCCNc1nc(N2CCN(C(=O)CCCCCCCCCCNC(=O)[C@H](CCCCN)n3cc(CCO)nn3)CC2)nc(N2CCN(C(=O)CCCCCCCCCCNC(=O)[C@H](CCCCN)n3cc(CCO)nn3)CC2)n1	i	103.6*	130.5	0.0	7.7
Nc1ncnc2c1ncn2[C@@H]1O[C@H](CO)[C@@H](O)[C@H]1O	+	0.9	1.5	-2.0	2.9
CCn1ncc(N2CCOCC2)c(Cl)c1=O	i	0.8	2.6	-1.5	-0.1
CN(CCNC(=O)C1CCN(c2ncnc3c2nc2n3CCCCC2)CC1)Cc1ccccc1	+	-2.4	5.0	1.6	5.0
Cc1ccc2nc(C)cc(NCCO)c2c1	i	77.2*	0.0	-1.1	2.1
COc1cc(/C=N/NC(=O)c2ccccc2O)ccc1OCC(=O)Nc1ccccc1	i	48.6*	-3.0	3.7	39.8
COC(=O)C[C@H]1CC[C@@H](NC(=O)Nc2c(C)noc2C)[C@@H](CO)O1	i	0.5	0.4	/	/
Cc1cc(C)nc(-n2nc(C)cc2NC(=O)CN2CCC(C)CC2)n1	+	2.1	-0.9	-2.6	-4.7
